Data reported in PMC10463567 (Journal of medicinal chemistry, 2023).
Several values for one entry are separate records, joined by “and”; a condition that tells them apart may be missing. Identical values can stand only once. Entries after “also recorded” stand apart in the source; their conditions may differ. Counter-ions that a name gives are not always drawn.

Legend:
[1] = system: ZIKV (FLR strain, Colombia, 2015); assay: Anti-ZIKV; assay type: cell-based, Zika virus; details: Vero cells; for % inhibition of ZIKV at 10 μM: ZIKV FLV (FLR) strain, viral titer vs untreated
Vero cells = assay: Cytotoxicity to Vero cells in the anti-ZIKV screen; assay type: cell-based, monkey; details: 10 μM screen; in Table 2 printed in the % inhibition at 10 μM column
Outline: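 Cytopathic effect and cell death were scored by microscope, with MTT to quantitate viable cells. Compounds giving CPE-like phenotype or cell death at 10 μM were flagged as cytotoxic.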

ZIKV = assay: Anti-ZIKV activity in Vero cells with added glutathione; assay type: cell-based, Zika virus; details: 1 mM GSH in culture media
Outline: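 ZIKV (FLR strain) infected Vero cells were given test compound in culture medium supplemented with 1 mM glutathione, a nucleophilic thiol, to test whether the compound acts by covalent reaction. Anti-ZIKV activity was read in the cell-based antiviral assay.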

ZIKV RNA = assay: Quantitative RT-PCR of ZIKV RNA copies in supernatant of infected Vero cells; assay type: cell-based, Zika virus
Outline: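 Viral RNA was extracted with TRIzol from 50 μL of culture supernatant. One-step TaqMan RT-qPCR used ZIKV-specific primers and probe amplifying envelope gene region 3. ZIKV RNA was expressed as copies/mL, calculated from a standard curve.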

ZIKV (FLV strain) = assay: Time-of-addition; assay type: cell-based, Zika virus; details: 1 μM, added together with virus, Vero cells
[2] = system: Zika virus NS5, NS3 and capsid proteins; assay: Western blot of viral NS5, NS3 and capsid proteins in ZIKV-infected Vero cells; assay type: cell-based; details: 48h

Question: For `COc1cccc(-c2ccc3nc(/C=C/c4cccc(OC)n4)n(-c4cccc(C(C)(C)C)c4)c(=O)c3c2)c1` [Compound 30, 6-(3-Methoxyphenyl)-3-(3-tert-butylphenyl)-2-[2-(6-methoxypyridin-2-yl)vinyl]-4(3H)-quinazolinone], which “% inhibition of ZIKV at 10 μM” value ([1]; 10 μM) is on record?
Answer: inactive

Question: For `COc1ccc2nc(/C=C/c3cccc(OC)n3)n(-c3cccc(C(C)(C)C)c3)c(=O)c2c1` [Compound 21, 6-Methoxy-3-(3-tert-butylphenyl)-2-[2-(6-methoxyl-2-pyridinyl)ethenyl]-4(3H)-quinazolinone], which “% inhibition of ZIKV at 10 μM” value ([1]; 10 μM) is on record?
Answer: inactive

Question: How did the “% inhibition of ZIKV at 10 μM” value ([1]; 10 μM) turn out when `COc1cccc(/C=C/c2nc3ccc(-c4ccncc4)cc3c(=O)n2-c2cccc(C(C)(C)C)c2)n1` [Compound 29, 6-(Pyridin-4-yl)-3-(3-tert-butylphenyl)-2-[2-(6-methoxypyridin-2-yl)vinyl]-4(3H)-quinazolinone dihydrochloride] was run?
Answer: inactive

Question: For `COc1cccc(/C=C/c2nc3ccc(N4CCC(N5CCOCC5)CC4)cc3c(=O)n2-c2cccc(C(C)(C)C)c2)n1` [Compound 28, 6-(4-Morpholinopiperidin-1-yl)-3-(3-tert-butylphenyl)-2-[2-(6-methoxyl-2-pyridinyl)ethenyl]-4(3H)-quinazolinone], which “Cytotoxicity to Vero cells” value (Vero cells) is on record?
Answer: without cytotoxicity

Question: What does the source list for `COc1cccc(/C=C/c2nc3ccc(N4CCOCC4)cc3c(=O)n2-c2cccc(C(C)(C)C)c2)n1` [Compound 27, 6-Morpholino-3-(3-tert-butylphenyl)-2-[2-(6-methoxyl-2-pyridinyl)ethenyl]-4(3H)-quinazolinone]?
Answer: Cytotoxicity to Vero cells (Vero cells): without cytotoxicity; anti-ZIKV activity in the presence of GSH (ZIKV): not affected; ZIKV RNA copies in the supernatant (ZIKV RNA): dose-dependently reduce; viral titer reduction, 2h-pretreatment (ZIKV (FLV strain)): ≥ 90%; fold more potent antiviral activity than compound 22 ([1]; ZIKV-FLR, EC50 comparison): ~ 4 ×; cellular levels of viral NS5, NS3 and capsid proteins [2]: significantly reduce

Question: For “3-(3-tert-Butylphenyl)-2-[2-(3-methoxyl-2-pyridinyl)ethenyl]-4(3H)-quinazolinone [Compound 11]”, which “% inhibition of ZIKV at 10 μM” value ([1]; 10 μM) is on record?
Answer: 0%

Question: How did the “% inhibition of ZIKV at 10 μM” value ([1]; 10 μM, 10 µM) turn out when `CC(C)(C)c1cccc(-n2c(/C=C/c3ccc(C(F)(F)F)cc3)nc3ccc(N4CCCCC4)cc3c2=O)c1` [Compound 36] was run?
Answer: 90%

Question: For “6-(4-Methylpiperazin-1-yl)-3-(3-tert-butylphenyl)-2-(2,6-dimethoxystyryl)-4(3H)-quinazolinone [Compound 40]”, which “Cytotoxicity to Vero cells” value (Vero cells) is on record?
Answer: Cytotoxic

Question: How did the “% inhibition of ZIKV at 10 μM” value ([1]; 10 μM) turn out when `COc1cccc(/C=C/c2nc3ccc(Cl)cc3c(=O)n2-c2cccc(C(C)(C)C)c2)n1` [Compound 20, 6-Chloro-3-(3-tert-butylphenyl)-2-[2-(6-methoxyl-2-pyridinyl)ethenyl]-4(3H)-quinazolinone] was run?
Answer: inactive

Question: For “3-(3-tert-Butylphenyl)-2-[2-(4-trifluoromethyl-3-pyridinyl)ethenyl]-4(3H)-quinazolinone [Compound 3]”, which “% inhibition of ZIKV at 10 μM” value ([1]; 10 μM) is on record?
Answer: 90.0%

Question: With `COc1cccc(CCc2nc3ccc(N4CCOCC4)cc3c(=O)n2-c2cccc(C(C)(C)C)c2)n1` [Compound 54, 6-Morpholino-3-(3-tert-butylphenyl)-2-[2-(6-methoxypyridin-2-yl)ethyl]-4(3H)-quinazolinone] as the molecule, how does the “% inhibition of ZIKV at 10 μM” value ([1]; 10 μM) read?
Answer: inactive

Question: For `CC(C)(C)c1cccc(-n2c(/C=C/c3cccnc3)nc3ccccc3c2=O)c1` [Compound 12, 3-(3-tert-Butylphenyl)-2-[2-(3-pyridinyl)ethenyl]-4(3H)-quinazolinone], which “% inhibition of ZIKV at 10 μM” value ([1]; 10 μM) is on record?
Answer: inactive

Question: How did the “% inhibition of ZIKV at 10 μM” value ([1]; 10 μM) turn out when “6-(Piperidin-1-yl)-3-(3-tert-butylphenyl)-2-(2,6-dimethoxystyryl)-4(3H)-quinazolinone [Compound 39]” was run?
Answer: 96.8%

Question: How did the “ZIKV RNA copies in the supernatant” value (ZIKV RNA) turn out when `COc1cccc(/C=C/c2nc3ccc(N4CCCCC4)cc3c(=O)n2-c2cccc(C(C)(C)C)c2)n1` [Compound 22, 6-(Piperidin-1-yl)-3-(3-tert-butylphenyl)-2-[2-(6-methoxyl-2-pyridinyl)ethenyl]-4(3H)-quinazolinone] was run?
Answer: dose-dependently reduce

Question: `COc1cccc(/C=C/c2nc3ccc(N4CCNCC4)cc3c(=O)n2-c2cccc(C(C)(C)C)c2)n1` [Compound 25, 6-(Piperazin-1-yl)-3-(3-tert-butylphenyl)-2-[2-(6-methoxyl-2-pyridinyl)ethenyl]-4(3H)-quinazolinone hydrochloride] was tested. Which “Cytotoxicity to Vero cells” value (Vero cells) did it give?
Answer: significant cytotoxicity; also recorded: Cytotoxic

Question: Which “% inhibition of ZIKV at 10 μM” value ([1]; 10 μM) does the source give for `CC(C)(C)c1cccc(-n2c(/C=C/c3ccccc3)nc3ccccc3c2=O)c1` [Compound 15, 3-(3-tert-Butylphenyl)-2-(2-phenylethenyl)-4(3H)-quinazolinone] here?
Answer: inactive

Question: With `COc1cccc(CCc2nc3ccc(N4CCCCC4)cc3c(=O)n2-c2cccc(C(C)(C)C)c2)n1` [Compound 53, 6-(Piperidin-1-yl)-3-(3-tert-butylphenyl)-2-[2-(6-methoxypyridin-2-yl)ethyl]-4(3H)-quinazolinone] as the molecule, how does the “% inhibition of ZIKV at 10 μM” value ([1]; 10 μM) read?
Answer: inactive

Question: How did the “% inhibition of ZIKV at 10 μM” value ([1]; 10 μM, 10 µM) turn out when “3-(3-tert-Butylphenyl)-2-[2-(1-naphthyl)ethenyl]-4(3H)-quinazolinone [Compound 19]” was run?
Answer: 68% and 68.4%

Question: How did the “fold activity enhancement to inhibit ZIKV replication compared to unsubstituted compound 11” value ([1]; 10 μM) turn out when `CCN(CC)c1ccc2nc(/C=C/c3cccc(OC)n3)n(-c3cccc(C(C)(C)C)c3)c(=O)c2c1` [Compound 1, 6-Diethylamino-3-(3-tert-butylphenyl)-2-[2-(6-methoxyl-2-pyridinyl)ethenyl]-4(3H)-quinazolinone] was run?
Answer: ≥ 1,000 fold

Question: How did the “Cytotoxicity to Vero cells” value (Vero cells) turn out when `COc1cccc(/C=C/c2nc3ccc(N4CCN(C)CC4)cc3c(=O)n2-c2cccc(C(C)(C)C)c2)n1` [Compound 26, 6-(4-Methylpiperazin-1-yl)-3-(3-tert-butylphenyl)-2-[2-(6-methoxyl-2-pyridinyl)ethenyl]-4(3H)-quinazolinone] was run?
Answer: Cytotoxic
